The test system of one data set is RAW264.7. Put plainly: Inhibition of LPS-induced nitric oxide production in mouse RAW264.7 cells. The format is functional, cell-based. The method, boiled down: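 Compounds were pre-added 30 min before LPS stimulation for 24 h. Supernatant was mixed 1:1 with Griess reagent (1% sulfanilamide, 0.1% naphthylethylenediamine dihydrochloride, 2% phosphoric acid) for 5 min at room temperature. Nitrite was read at OD 550 nm against a NaNO₂ standard curve. IC50 came from dose–inhibition curves, mean of four independent experiments.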

A short description of data set [1]: Cytotoxicity against mouse RAW264.7 cells assessed as cell viability at 13.10 uM by MTT assay. The format is cell-based. As to conditions: read-out: Activity. (In general: Formazan colour is commonly taken as a measure of viable cells.)
A short description of data set [2]: Cytotoxicity against mouse RAW264.7 cells assessed as cell viability at 3.78 uM by MTT assay. The format is cell-based. As to conditions: read-out: Activity.
Data set [3] is described as follows: Selectivity for iNOS to eNOS.
Data set [4] can be described thus: Selectivity for iNOS to nNOS.

Each structure is given as a SMILES string.

As usually defined, the IC50 is the concentration that inhibits the measured activity by half. The low end stands for greater potency in that assay, the high end for weaker potency in that assay.

In turn, `COc1cc(OC)c(C(=O)/C=C/c2ccc3c(c2)OCO3)c(OC)c1` yielded an IC50 in the data set on RAW264.7 of 13.1 µM. Further, in data set [1], the viability at 13.1 µM came to 100%.
Turning to `CC(=N)NCc1cccc(CN)c1` [1400W], inhibition with RAW264.7 was half-maximal at 3.78 µM (IC50). Further, in data set [2], the viability at 3.78 µM was found to be 82%. For the same molecule, the Selectivity ratio in data set [3] was determined as 5000; in data set [4], 200.

For the origin of these results see ChEMBL document CHEMBL1141553, “Synthesis and pharmacological activity of chalcones derived from 2,4,6-trimethoxyacetophenone in RAW 264.7 cells stimulated by LPS: quantitative structure-activity relationships” (Bioorg Med Chem, 2008).
